These results are taken from ChEMBL document CHEMBL4706643 (J Med Chem, 2021).

Data set [1] deals with T1, Hepatic sodium/bile acid cotransporter (Homo sapiens, UniProt Q14973).
T1 sequence (Q14973 whole entry): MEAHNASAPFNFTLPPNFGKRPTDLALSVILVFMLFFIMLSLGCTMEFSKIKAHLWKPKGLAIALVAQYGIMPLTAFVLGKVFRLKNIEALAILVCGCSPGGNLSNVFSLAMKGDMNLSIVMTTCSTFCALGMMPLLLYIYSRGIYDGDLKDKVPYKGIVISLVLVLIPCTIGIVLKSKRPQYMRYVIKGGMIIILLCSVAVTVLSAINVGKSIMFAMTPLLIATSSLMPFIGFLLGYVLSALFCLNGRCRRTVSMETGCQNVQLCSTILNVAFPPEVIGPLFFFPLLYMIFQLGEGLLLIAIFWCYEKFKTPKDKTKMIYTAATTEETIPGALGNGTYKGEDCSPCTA
Put plainly: Inhibition of human NTCP-mediated [3H]-TCA uptake expressed in human HepG2 cells incubated for 2 hrs followed by substrate addition and measured for 10 mins by microbeta liquid scintillation counter analysis. The class given is cell-based. In a few lines:
(§1)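 HepG2 cells expressing NTCP (human, mouse, monkey or tree shrew) seeded 4–6 h, PMM 20–24 h; compound 2 h, then Na+ Ringer's buffer with 2 μM 3H-TCA, 37 °C 10 min; PBS washes, lysis in 1% Triton X-100, scintillation counting. Single-concentration lines at 2 μM.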

For data set [2], the system named is Hepatitis B virus. Put plainly: Antiviral activity against HBV infected in human HepG2-NTCP cells assessed as reduction in HBV cccDNA levels cells inoculated with virus for 4 hrs at room temperature and 37 degree C for 24 hrs followed inoculum changed with PMM medium for every 2 days until day 5 post infection by DIG-labelled probe based southern blot analysis. The class given is functional, organism-based. Particulars: time 28.0 hrs. The procedure, abridged:
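HepG2-NTCP cells infected with compound added together with HBV inoculum; DNA harvested day 5 post infection by modified Hirt extraction. Southern blot on 1.2% agarose, UV cross-linked, hybridised at 50 °C overnight with DIG-labelled full-length genotype D HBV genomic probe; chemiluminescent detection; 3.2, 2.1 and 1.7 kb HBV fragments as markers.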

Data set [3] in a line: Half life in C57BL/6 mouse plasma at 5 mg/kg, iv. The class given is ADME, organism-based. In a few lines:
(§2)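 Male C57BL/6 mice (n = 3), single dose IV 5 mg/kg, IP 10 mg/kg or PO 10 mg/kg in DMSO:cremophor:0.9% NaCl 5:5:90; plasma parameters reported as means.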

Data set [4] in a line: AUC (0 to infinity) in C57BL/6 mouse at 10 mg/kg, po. The class given is ADME, organism-based. Set-up: route oral, time infinity, dose 10 mg/kg. Particulars: in vivo. In a few lines:
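Male C57BL/6 mice, n = 3, dosed IV at 5 mg/kg, IP at 10 mg/kg or by oral gavage (PO) at 10 mg/kg. All doses formulated in DMSO:cremophor:0.9% NaCl = 5:5:90. AUC from time zero to infinity (h*ng/mL) was derived from plasma drug levels and is reported as the mean of the males.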

The test system of data set [5] is HepG2. Put plainly: Antiviral activity against HBV genotype C infected in human HepG2-NTCP cells assessed as reduction in HBeAg secretion at 2 uM cells inoculated with virus for 4 hrs at room temperature and 37 degree C for 24 hrs followed inoculum changed with PMM medium for every 2 days until day 5 post infection by ELISA. Conditions: time 28.0 hrs. The class given is functional, cell-based. In a few lines: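 HepG2-NTCP cells seeded 4–6 h, then primary maintenance medium 20–24 h; virus inoculum plus compound dilutions 4 h at room temperature, then 37 °C 24 h; medium changed every 2 days to PMM with 2% FBS until day 5 post infection. Secreted HBeAg measured by ELISA; IC50 by nonlinear regression from six or more points, three repeats.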
For orientation: In an ELISA, binding on a coated surface is turned into a signal by an enzyme label.

For data set [6], the system named is HepG2. As to the kind of experiment: Inhibition of tree shrew NTCP-mediated [3H]-TCA uptake expressed in human HepG2 cells at 2 uM incubated for 2 hrs followed by substrate addition and measured for 10 mins by microbeta liquid scintillation counter analysis. The class given is cell-based. Particulars: Scandentia. In a few lines: as §1
Data set [7] in a line: Half life in C57BL/6 mouse at 10 mg/kg, ip. The class given is ADME, organism-based. Conditions: in vivo. In a few lines:
as §2

Active and inactive are the calls of the source.

By IC50 is commonly meant the point on the concentration scale where inhibition reaches its midpoint. As a reminder, the half-life is the time needed for the level to fall by half in the phase considered. High values mean slow decline, low ones rapid decline. Usually AUC(0-inf) stands for total exposure, with the tail of the curve extrapolated. Lower therefore signals low exposure. `CC[C@@H]1NC(=O)[C@H]([C@@H]2O[C@@H](Sc3cccc(OCc4ccccc4)c3)C[C@H]2C)N(C)C(=O)[C@H](C(C)C)N(C)C(=O)[C@H](CC(C)C)N(C)C(=O)[C@H](CC(C)C)N(C)C(=O)[C@@H](C)NC(=O)[C@H](C)NC(=O)[C@H](CC(C)C)N(C)C(=O)[C@H](C(C)C)NC(=O)[C@H](CC(C)C)N(C)C(=O)CN(C)C1=O` yielded an IC50 in data set [1] of 66 nM. In data set [2], the Activity entry was “Dose-dependent effect”. Also, the half-life in data set [3] was 6.03 h; in data set [7], 5.68 h. Moreover, the AUC(0-inf) in data set [4] was found to be 14500 ng·h/mL. Moreover, the result in data set [5] was Active. The inhibition result in data set [6] was “Active”.
